The values that follow come from ChEMBL document CHEMBL2401732, “Evaluation of adenine as scaffold for the development of novel P2X3 receptor antagonists” (Eur J Med Chem, 2013).

Assay [1] deals with T1, P2X purinoceptor 3 (Rattus norvegicus) (UniProt P49654).
T1 sequence (whole entry): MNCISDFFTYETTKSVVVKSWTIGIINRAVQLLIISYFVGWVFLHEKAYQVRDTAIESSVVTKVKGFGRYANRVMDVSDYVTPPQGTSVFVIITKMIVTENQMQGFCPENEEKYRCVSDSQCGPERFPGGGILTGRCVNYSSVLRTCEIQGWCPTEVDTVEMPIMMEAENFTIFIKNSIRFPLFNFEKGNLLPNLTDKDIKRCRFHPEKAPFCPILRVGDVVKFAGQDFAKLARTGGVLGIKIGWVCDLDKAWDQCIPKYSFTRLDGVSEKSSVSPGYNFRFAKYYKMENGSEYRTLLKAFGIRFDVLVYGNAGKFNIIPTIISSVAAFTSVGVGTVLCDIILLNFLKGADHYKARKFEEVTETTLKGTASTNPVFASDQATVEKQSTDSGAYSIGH
Briefly: Antagonist activity at rat recombinant P2X3 receptor expressed in HEK293T cells assessed as desensitization of alpha,beta-methyleneATP-induced current at 100 uM after 20 secs by patch clamp technique. The format is cell-based. The conditions noted are these: HEK-293T. The gist of the method:
(§1)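 HEK 293T cells transiently co-transfected by calcium phosphate with pEGFP and pcDNA3-P2X3 (rat or human, 1:1), used 24 or 48 h later. GFP-positive cells whole-cell clamped at -60 mV, room temperature, CsCl pipette solution, HEPES-buffered bath pH 7.4. Control response averaged over ≥3 pulses of 100 μM α,β-meATP (2 s, 5 min apart). Compound applied 20 s before agonist. Screening at 100 μM, then 100–0.3 μM. Peak % inhibition computed; Hill fits of dose–inhibition data, n = 6–14 cells.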
(In general: In patch-clamp work, channel activity is measured electrically.)

Assay [2] deals with T1, P2X purinoceptor 3 (Rattus norvegicus). Briefly: Antagonist activity at rat recombinant P2X3 receptor expressed in HEK293T cells assessed as desensitization of alpha,beta-methyleneATP-induced current at 1 uM after 20 secs by patch clamp technique. It counts as cell-based. The note with it: HEK-293T. The gist of the method:
as §1

For assay [3] the target is unchanged. Briefly: Antagonist activity at rat recombinant P2X3 receptor expressed in HEK293T cells assessed as desensitization of alpha,beta-methyleneATP-induced current at 100 uM after 6 mins of compound wash out by patch clamp technique. The format is cell-based. The conditions noted are these: HEK-293T. Put shortly:
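Rat P2X3 in transfected HEK 293T cells, whole-cell clamp at -60 mV. After 20 s compound application and a 2 s pulse of 100 μM α,β-meATP, the cell was washed for 6 min. Recovery was assessed as the peak current to a repeat agonist pulse, compared with the control peak.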

The target of the next assay is T2, P2X purinoceptor 3 (Rattus norvegicus, UniProt P49654).
T2 sequence (P49654 whole entry): T1 sequence (whole entry)
Briefly: Antagonist activity at rat recombinant P2X3 receptor expressed in HEK293T cells assessed as desensitization of alpha,beta-methyleneATP-induced current after 20 secs by patch clamp technique. The format is cell-based, HEK-293T. Put shortly:
as §1

Assay [4] has as its target T1, P2X purinoceptor 3 (Rattus norvegicus). Briefly: Antagonist activity at rat recombinant P2X3 receptor expressed in HEK293T cells assessed as desensitization of alpha,beta-methyleneATP-induced current at 10 uM after 20 secs by patch clamp technique. The format is cell-based. The conditions noted are these: HEK-293T. The gist of the method: as §1
The target is the same in assay [5]. Put plainly: Antagonist activity at rat recombinant P2X3 receptor expressed in HEK293T cells assessed as desensitization of alpha,beta-methyleneATP-induced current at 100 uM after 20 secs by patch clamp technique relative to control. It counts as cell-based. The arrangement: scale not given: the % may be the effect or the level left. The conditions noted are these: HEK-293T. Put shortly: as §1

Assay [6] concerns the target T3, P2X purinoceptor 3 (Homo sapiens) (UniProt P56373).
T3 sequence (whole entry): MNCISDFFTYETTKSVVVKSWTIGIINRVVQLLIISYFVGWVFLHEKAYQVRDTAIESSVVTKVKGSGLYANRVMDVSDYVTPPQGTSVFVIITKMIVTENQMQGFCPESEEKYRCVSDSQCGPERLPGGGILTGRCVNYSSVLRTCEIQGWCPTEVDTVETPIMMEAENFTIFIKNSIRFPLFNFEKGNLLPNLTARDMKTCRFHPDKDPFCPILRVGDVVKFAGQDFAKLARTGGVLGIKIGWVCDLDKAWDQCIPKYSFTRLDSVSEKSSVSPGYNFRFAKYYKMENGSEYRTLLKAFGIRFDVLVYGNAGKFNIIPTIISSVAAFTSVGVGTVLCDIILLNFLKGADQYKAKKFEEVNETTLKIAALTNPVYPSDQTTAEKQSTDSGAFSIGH
Put plainly: Antagonist activity at human recombinant P2X3 receptor expressed in HEK293T cells assessed as desensitization of alpha,beta-methyleneATP-induced current at 100 uM after 20 secs by patch clamp technique. The format is cell-based. The note with it: HEK-293T, 1 uM, in the assay text read “at 1 uM” for “at 100 uM”. The gist of the method: as §1

Assay [7] concerns the target T4, P2X purinoceptor 3 (Mus musculus) (UniProt Q3UR32).
T4 sequence (whole entry): T1 sequence (whole entry) with L144R, R202K, A377T
Briefly: Antagonist activity at P2X3 receptor in C57Bl/6 wild type mouse trigeminal ganglion sensory neurons assessed as desensitization of alpha,beta-methyleneATP-induced current at 1 uM after 20 secs by patch clamp technique. The format is tissue-based. The gist of the method:
(§2)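 Native P2X3 in trigeminal ganglion neurons from C57Bl/6 mice (P10–14), dissociated with trypsin/collagenase/DNAse at 37 °C for 12 min and cultured 24 h. Small/medium neurons whole-cell voltage clamped at -60 mV, room temperature. Pipette KCl-based with ATP–Mg/GTP–Li, pH 7.2. Compound superfused 20 s, then 2 s pulse of 100 μM α,β-meATP. % inhibition = 100×(1−I2/I1) from peak currents.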

The target in assay [8] is T1, P2X purinoceptor 3 (Rattus norvegicus). Put plainly: Antagonist activity at rat recombinant P2X3 receptor expressed in HEK293T cells assessed as desensitization of alpha,beta-methyleneATP-induced current at 0.3 uM after 20 secs by patch clamp technique. The format is cell-based. The conditions noted are these: HEK-293T. The gist of the method: as §1
Assay [9] concerns the target T4, P2X purinoceptor 3 (Mus musculus). Put plainly: Antagonist activity at P2X3 receptor in C57Bl/6 wild type mouse trigeminal ganglion sensory neurons assessed as desensitization of alpha,beta-methyleneATP-induced current at 100 uM after 20 secs by patch clamp technique. The format is tissue-based. The gist of the method:
as §2

The structures appear in SMILES notation. Residue numbers refer to the chain shown, from its start. The source made the active and inactive calls. The calls are words filed in the database; no cut-off is given here.

Take `COc1cc(C(C)C)c(Cn2cnc3c(OC)nc(N)nc32)cc1I`: in [1], the inhibition (commonly the drop in the measured response relative to a control, in per cent) is 50%.

As to `COc1cc(Cn2cnc3c(N)nc(N)nc32)c(C(C)C)cc1OC`, the values for the inhibition in assay [1], in assay [2] and in assay [4] were 82%, 8% and 36%, respectively. Further, the result in [3] was inactive. Further, on P2X purinoceptor 3, the IC50 – broadly, the midpoint of a concentration-inhibition curve – worked out at 18600 nM.

As to `COc1cc(Cn2cnc3c(Cl)nc(N)nc32)c(C(C)C)cc1OC`, in [1], the inhibition turned out to be 27%. Besides, in assay [5], the Activity was 6%.

Regarding `CNc1nc(N)nc2c1ncn2Cc1cc(I)c(OC)cc1C(C)C`, the inhibition in assay [1] was 98%; in assay [2], 41%; in assay [6], 29%; in assay [7] it was 37%; in assay [8] it was 22%; in assay [4] it was 76%. The result in assay [3] was inactive. Besides, the IC50 at P2X purinoceptor 3 is 1740 nM. Besides, the inhibition entry in [9] is “Active”.

Consider `COc1cc(Cn2cnc3nc(N)nc(Cl)c32)c(C(C)C)cc1OC`, for which the inhibition in [1] was found to be 19%.

In the case of `COc1cc(C(C)C)c(Cn2cnc3nc(N)nc(N)c32)cc1I`, in [4], the inhibition is 43%.

Take `COc1cc(C(C)C)c(Cn2cnc3c(N)nc(N)nc32)cc1I`: the inhibition worked out at 93% in assay [1], 35% in [2], 23% in [8] and 78% in assay [4]. In addition, the IC50 on P2X purinoceptor 3 amounted to 2230 nM.

With `CNc1nc(N)nc2c1ncn2Cc1cc(OC)c(OC)cc1C(C)C`, the inhibition in [1] came to 71%.

Turning to `COc1cc(Cn2cnc3nc(N)nc(N)c32)c(C(C)C)cc1OC`, the inhibition in [1] is 23%.

For `COc1cc(C(C)C)c(Cn2cnc3c(NC4CCCC4)nc(N)nc32)cc1I`, the inhibition in assay [1] was determined as 58%; in assay [2], 51%; in [8] it was 45%; in assay [4] it was 60%.
